Compound activity (PubChem)
E-selectin induc: E-selectin induction in HUVECs, primary screen, imaging, HUVEC, immunofluorescence imaging, single point; P16581; normalized: neutral wells 0, TNF-alpha wells 100; activation, % at 7.58 µM; 260,000 compounds, 0.37% hits;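 active = mean E-selectin-positive cell signal at least 10% of the positive control, reached in at least 60% of replicates, without over 20% cell loss; inconclusive = no rule given, readout overlaps actives, possibly toxicity-flagged; inactive = the rest, including those meeting only one limit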
Target sequence (P16581 whole entry, looked up): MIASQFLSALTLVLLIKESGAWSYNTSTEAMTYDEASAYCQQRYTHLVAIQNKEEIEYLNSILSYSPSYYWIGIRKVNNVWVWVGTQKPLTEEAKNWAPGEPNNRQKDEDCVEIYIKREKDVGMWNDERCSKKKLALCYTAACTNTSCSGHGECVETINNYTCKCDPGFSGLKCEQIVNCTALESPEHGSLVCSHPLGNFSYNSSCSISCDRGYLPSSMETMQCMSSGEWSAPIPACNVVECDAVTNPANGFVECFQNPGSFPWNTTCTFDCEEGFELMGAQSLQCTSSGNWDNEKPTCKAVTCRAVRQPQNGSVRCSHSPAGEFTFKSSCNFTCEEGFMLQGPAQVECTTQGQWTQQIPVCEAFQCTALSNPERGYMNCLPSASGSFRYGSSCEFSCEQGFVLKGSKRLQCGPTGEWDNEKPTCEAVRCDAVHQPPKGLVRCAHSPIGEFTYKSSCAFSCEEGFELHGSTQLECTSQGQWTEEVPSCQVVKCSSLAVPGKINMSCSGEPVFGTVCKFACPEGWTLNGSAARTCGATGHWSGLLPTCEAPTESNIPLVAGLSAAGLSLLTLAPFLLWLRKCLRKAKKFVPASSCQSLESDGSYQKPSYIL
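Test system: HUVEC | Signal: Immunofluorescence imaging | Read-out: Percent E-selectin-positive cells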
SIRT5 block: SIRT5 desuccinylase inhibitors, primary screen, biochemical, fluorescence imaging, single point, set 5; Purified SirT5, succinyl-peptide AMC, trypsin-coupled fluorescence; inhibition, % at 15 µM; 330,000 compounds, 1.1% hits; AID 652115, 2013; in the data active = inhibition above about 15%; inconclusive = no clear call, values can overlap the other calls
DENV2 CPE: inhibitors of DENV2 cytopathic effect, primary screen, cell-based, plate reader, single concentration. CPE inhibition, % at 9.99 µM. DENV2-infected cells, cytopathic effect rescue. AID 651640, 2012. 350,000 compounds, 1.7% hits; in the data active = CPE inhibition above about 20%, passing the limit was not always enough; inconclusive = no clear call, values can overlap the other calls; tested in BHK-21 cells;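 note: 0% = median of neutral control wells and 100% = median of positive control wells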
The depositor's hits bear a star; ? = inconclusive; · = not tested or not shown; ! = not active in a repeat. Hits are enriched below; roughly 2.9% of the tested compounds scored in any of these assays.

SMILES	E-selectin induc	SIRT5 block	DENV2 CPE
Cc1ccc(S(=O)(=O)Nc2ccc3c(c2)C(=O)N([C@@H](C)CO)C[C@@H](C)[C@@H](CN(C)S(=O)(=O)c2ccccc2)OCCCC[C@H](C)O3)cc1	3.2	0.4	-2.1
O=[N+]([O-])c1cccc2c(S(=O)(=O)N3CCCCC3)cccc12	0.8	-2.5	53.1*
Cn1ncc(Cl)c1C(=O)N1CCN(S(=O)(=O)c2ccc(F)cc2)CC1	0.1	-1.7	?
COc1ccccc1NC(=O)N1CCCCN2[C@H](C1)[C@@H](c1ccc(-c3cccc(F)c3)cc1)[C@@H]2CO	-0.2	9.7	-33.9
CN(C)c1nc(Oc2ccc(OCCOc3ccccc3)nn2)nc(N(C)C)n1	-0.8	-1.3	-2.7
C[C@H]1CN([C@@H](C)CO)C(=O)Cc2cc(NC(=O)Nc3cccc4ccccc34)ccc2O[C@H]1CN(C)Cc1ccc(C(F)(F)F)cc1	·	-2.1	33.5*
C[C@H](CO)N1C[C@H](C)[C@@H](CN(C)C(=O)Nc2ccc(F)cc2)Oc2ccc(NC(=O)Nc3ccc4c(c3)OCO4)cc2CC1=O	-0.1	·	8.9
Cc1cccc(S(=O)(=O)N[C@H]2CC[C@@H](CCNC(=O)c3cnccn3)O[C@@H]2CO)c1	-0.2	0.7	-2.0
C[C@@H]1CCCCO[C@H](CN(C)CC2CCCCC2)[C@@H](C)CN([C@H](C)CO)C(=O)c2cc(NC(=O)Nc3ccc(F)cc3)ccc2O1	0.1	-2.1	-9.7
CCCS(=O)(=O)NC(=O)C1(C)CCN(C(=O)c2c(F)cccc2F)C1 (stereo not drawn)	·	·	1.8
Cc1ccc(S(=O)(=O)Nc2ncnc3sc(C)c(C)c23)cc1	-1.6	4.6	-14.4
C[C@@H]1CN([C@@H](C)CO)C(=O)c2cc(C#CC3(O)CCCC3)cnc2O[C@H]1CN(C)C(=O)Cc1cccnc1	-0.3	-2.8	2.7
OCc1ccccc1OCCCN1CCC(Cc2ccccc2)CC1	·	1.8	13.9
O=C(C1CCC1)N1CC[C@@H]2[C@H]1c1cc(C#Cc3cccc(F)c3)ccc1N[C@@H]2CO	0.6	6.5	?
COc1cc(C(=O)Oc2ccc3ccc(O)cc3c2)cc(OC)c1OC	·	0.9	?
C[C@@H]1CN([C@@H](C)CO)C(=O)c2cc(NS(=O)(=O)c3cn(C)cn3)ccc2O[C@@H](C)CCCCO[C@@H]1CN(C)S(=O)(=O)c1ccc(F)cc1	·	-0.9	6.7
CCCCn1c(N)c(N(CC(C)C)C(=O)c2cc(Cl)nc3ccccc23)c(=O)[nH]c1=O	3.0	-2.4	4.9
CN(C)c1ccc(NC2=C(Cl)C(=O)c3ccccc3C2=O)cc1	·	-2.1	-7.9
C[C@H](O)C#Cc1cnc2c(c1)C(=O)N([C@H](C)CO)C[C@@H](C)[C@@H](CN(C)C(=O)Cc1ccccn1)O2	0.7	-0.2	13.4
Fc1ccccc1NC(=S)Nn1cnnc1	0.0	-1.9	43.7*
Cc1ccccc1-c1cnc2c(c1)C(=O)N([C@@H](C)CO)C[C@H](C)[C@H](CN(C)CC1CCOCC1)O2	·	-0.8	3.2
COCC(=O)Nc1ccc2c(c1)OC[C@@H](C)NC[C@H](C)[C@H](OC)CN(C)C2=O	-0.2	-1.0	30.0*
Cc1ccc(S(=O)(=O)N(C)C[C@H]2OCCCC[C@H](C)Oc3ccc(NS(=O)(=O)c4cn(C)cn4)cc3C(=O)N([C@@H](C)CO)C[C@@H]2C)cc1	·	2.1	5.9
CCCn1c(=N)n(CC(O)COc2ccc(C)cc2)c2ccccc21 (stereo not drawn)	·	-2.8	41.4*
C[C@@H]1CN([C@H](C)CO)C(=O)c2cc(Br)cnc2O[C@@H]1CN(C)C(=O)c1ccccc1	0.1	-0.2	65.1*!
SMILES	E-selectin induc	SIRT5 block	DENV2 CPE
Cc1c(Cc2ccccc2)sc(NC(=O)C(C)(C)C)c1C(N)=O	0.1	-1.8	·
COc1cccc(NC(=O)N(C)C[C@@H]2Oc3cc(C#Cc4ccccc4)ccc3S(=O)(=O)N([C@H](C)CO)C[C@H]2C)c1	0.6	19.3*	-16.2
COc1cc(OC)c(NC(=O)NNC(=O)C(=O)NC2CC2)cc1Cl	-0.1	·	18.4
O=C(NCCCN1CCC(Cc2ccccc2)CC1)c1ccc(CS(=O)c2ccccc2Cl)o1 (stereo not drawn)	-0.1	-3.9	-0.9
NC(=O)c1cc(Cl)cn(-c2ccccc2)c1=O	-0.2	1.0	82.5*
Cc1ccc(Sc2nc(C)c([N+](=O)[O-])c(C)c2C#N)cc1	·	-3.8	28.9*
CN(Cc1ccccc1Cl)C(=O)C1CC(=O)N(c2ccc3c(c2)OCCO3)C1 (stereo not drawn)	·	-1.7	1.9
COc1ccc2c(c1)C(CC(C)=O)N(c1ccc(-c3cccnc3)cc1)C(c1ccsc1)=C2 (stereo not drawn)	0.1	-5.5	3.2
O=C1c2ccccc2C(=O)N1CC(=O)N1c2ccccc2Sc2ccc(C(F)(F)F)cc21	·	-2.5	35.5*
CC(=O)NC[C@H]1[C@@H](c2ccc(-c3cccc(F)c3)cc2)[C@H](CO)N1C(C)=O	0.0	1.4	7.5
CCCCn1nnnc1C1(C)CCC(=O)N1Cc1cc(OC)ccc1OC (stereo not drawn)	4.3	-1.9	-8.7
CC(C)[C@H]1COCCS(=O)(=O)N1Cc1ccccc1-c1cccc2c1oc1ccccc12	-0.7	·	-1.7
C[C@H](CO)N1C[C@H](C)[C@H](CN(C)Cc2ccc(C(F)(F)F)cc2)Oc2ccc(NC(=O)Nc3cccc4ccccc34)cc2CC1=O	·	0.3	42.2*
CC(NC(=O)CN1CCN(c2cccc(Cl)c2)CC1)c1ccccc1 (stereo not drawn)	·	-8.9	44.2*
CC(C)(C)C(=O)Nc1nc2c(c(=O)[nH]1)CCCC2	·	4.6	-1.8
C[C@@H]1CN([C@@H](C)CO)C(=O)Cc2cc(NS(=O)(=O)c3ccc(F)cc3)ccc2O[C@@H]1CN(C)C(=O)Nc1ccccc1	0.0	14.9	-1.1
CCCC#Cc1ccc([C@@H]2[C@@H](CO)N3C(=O)CN(C(=O)c4ccc(F)cc4)C[C@@H]23)cc1	0.6	-0.5	-2.2
Cc1c(NS(=O)(=O)c2cc(C(=O)OCC(=O)N3CCC(C)CC3)ccc2Cl)c(=O)n(-c2ccccc2)n1C	0.0	-6.2	-1.0
C[C@@H]1CN([C@@H](C)CO)C(=O)c2cc(NC(=O)CCCCCC(=O)Nc3ccccc3N)ccc2O[C@@H]1CN(C)C(=O)Nc1ccc2c(c1)OCO2	21.6	·	29.9*
CC(C)(C)NC(=O)C(c1ccccn1)N(C(=O)c1csnn1)C1CCCC1 (stereo not drawn)	1.1	26.7*	2.2
CCOC(=O)N1CCN(c2cc(NCCO)c([N+](=O)[O-])c3nonc23)CC1	5.0	2.2	-4.2
COCC(=O)Nc1ccc2c(c1)C(=O)N(C)C[C@H](OC)[C@H](C)CN(C(=O)CC1CC1)[C@H](C)CO2	-0.1	7.1	42.5*
COc1ccc2c3c([nH]c2c1)[C@@H](CO)N(C(=O)CN(C)C)CC31CN(Cc2ccccc2)C1	0.2	·	39.5*
COc1ccccc1N1C(=O)c2cccc3c(N(C)CCO)ccc(c23)C1=O	·	4.0	-4.2
COc1cccc(NC(=O)C[C@H]2CC[C@H]3[C@@H](COc4ccc(NC(=O)C5CCCCC5)cc4C(=O)N3C)O2)c1	0.1	·	14.5
